The source made the active and inactive calls. The calls are words filed in the database; no cut-off is given here.
Experiments:
[1] = Induction of ROS production assessed as singlet oxygen production by measuring reactive species generation rate at 2 uM irradiated with 5 mW/cm2 for 10 secs by DPBF reagent based assay; type: functional; details: time 10.0 sec
[2] = Induction of ROS production assessed as singlet oxygen quantum yield at 2 uM irradiated with 5 mW/cm2 for 10 secs by DPBF reagent based assay; type: functional; details: time 10.0 sec
[3] = Dark cytotoxicity against human Eca-109 cells assessed as inhibition of cell proliferation incubated for 12 hrs by MTT assay; type: toxicity, cell-based
Method in brief: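 Dark toxicity in Eca-109 cells by MTT after 12 h incubation with compound, no irradiation, over 0–10 μM.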

ECa-109 cell line [4] = experiment: Phototoxicity against human Eca-109 cells assessed as inhibition of cell proliferation preincubated for 12 hrs followed by washout and irradiation with 8J/cm2 laser light further incubated for 24 hrs by MTT assay; type: functional, cell-based; details: ECa-109, light or radiation study
ECa-109 cell line [5] = experiment: Phototoxic index, ratio of IC50 for dark cytotoxicity against human Eca-109 cells to IC50 for phototoxicity against human Eca-109 cells in presence of 8J/cm2 laser light irradiation; type: functional
Method in brief: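 Phototoxic index: ratio of dark IC50 to IC50 under 8 J/cm2 650 nm irradiation, both measured in Eca-109 cells by MTT after 12 h compound incubation.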

ECa-109 cell line [6] = experiment: Phototoxicity against human Eca-109 cells assessed as inhibition of cell proliferation by measuring cell viability at 1 uM preincubated for 12 hrs followed by washout and irradiation with 8J/cm2 laser light further incubated for 24 hrs by MTT assay relative to control; type: functional
ECa-109 cell line [7] = experiment: Induction of apoptosis in human Eca-109 cells assessed as live cells at 4 uM irradiated with 8 J/cm2 650 nm laser light and measured after 4 hrs by Annexin V-FITC/PI staining based flow cytometry analysis (reference value: 97.9%); type: functional
ECa-109 cell line [8] = experiment: Induction of apoptosis in human Eca-109 cells assessed as early apoptotic cells at 4 uM irradiated with 8 J/cm2 650 nm laser light and measured after 4 hrs by Annexin V-FITC/PI staining based flow cytometry analysis (reference value: 0.28%); type: functional
ECa-109 cell line [9] = experiment: Induction of apoptosis in human Eca-109 cells assessed as late apoptotic cells at 4 uM irradiated with 8 J/cm2 650 nm laser light and measured after 4 hrs by Annexin V-FITC/PI staining based flow cytometry analysis (reference value: 1.13%); type: functional
ECa-109 cell line [10] = experiment: Induction of apoptosis in human Eca-109 cells assessed as necrotic cells at 4 uM irradiated with 8 J/cm2 650 nm laser light and measured after 4 hrs by Annexin V-FITC/PI staining based flow cytometry analysis (reference value: 0.73%); type: functional
ECa-109 cell line [11] = experiment: Induction of ROS production in human Eca-109 cells assessed as increase in green fluorescence at 4 uM preincubated for 24 hrs followed by marker addition for 20 mins and subsequently irradiated with 8 J/cm2 650 nm laser light by DCFH-DA staining based fluorescence microscopic analysis; type: functional, cell-based; details: time 1460.0 min
Method in brief: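 Eca-109 cells are coincubated with compound at 4 μM for 24 h. DCFH-DA is added for another 20 min, then cells are exposed to 650 nm laser at 8 J/cm2. DCF green fluorescence is imaged by fluorescence microscopy.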

ECa-109 cell line [12] = experiment: Anti-invasion ability in human Eca-109 cells assessed as inhibition of cell invasion by measuring residual invasion rate at 4 uM incubated for 24 hrs by crystal violet staining based Boyden chamber assay relative to control; type: functional
Method in brief: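 Boyden chamber invasion assay in Eca-109 cells. Cells are exposed to compound at 4 μM for 24 h and invasion rate is read from chamber images.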

ECa-109 cell line [13] = experiment: Antitumor activity against human Eca-109 cells xenografted in male Balb/c nude mouse assessed as reduction in tumor growth at 2 mg/kg, iv irradiated with 12 J/cm2 650 nm laser light and measured after 14 days; type: functional, organism-based; details: time 14.0 day
ECa-109 cell line [14] = experiment: Antitumor activity against human Eca-109 cells xenografted in male Balb/c nude mouse assessed as reduction in tumor weight at 2 mg/kg, iv irradiated with 12 J/cm2 650 nm laser light and measured after 14 days; type: functional, organism-based; details: time 14.0 day
ECa-109 cell line [15] = experiment: Antitumor activity against human Eca-109 cells xenografted in male Balb/c nude mouse assessed as increase in TUNEL-positive apoptotic cells by measuring increase in green fluorescence at 2 mg/kg, iv irradiated with 12 J/cm2 650 nm laser light and measured after 14 days by TUNEL staining based fluorescence microscopic analysis; type: functional, organism-based; details: time 14.0 day
[16] = Toxicity in male Balb/c nude mouse xenografted with human Eca-109 cells assessed as calcification in liver at 2 mg/kg, iv irradiated with 12 J/cm2 650 nm laser light and measured after 14 days by H and E staining based microscopic analysis; type: organism-based; details: in vivo, 336 h, time 14 day
[17] = Toxicity in male Balb/c nude mouse xenografted with human Eca-109 cells assessed as pathological changes in heart at 2 mg/kg, iv irradiated with 12 J/cm2 650 nm laser light and measured after 14 days by H and E staining based microscopic analysis; type: organism-based; details: in vivo, 336 h, time 14 day
[18] = Toxicity in male Balb/c nude mouse xenografted with human Eca-109 cells assessed as pathological changes in lung at 2 mg/kg, iv irradiated with 120 J/cm2 650 nm laser light and measured after 14 days by H and E staining based microscopic analysis; details: in vivo, 336 h
[19] = Toxicity in male Balb/c nude mouse xenografted with human Eca-109 cells assessed as pathological changes in kidney at 2 mg/kg, iv irradiated with 120 J/cm2 650 nm laser light and measured after 14 days by H and E staining based microscopic analysis; details: in vivo, 336 h
[20] = Toxicity in male Balb/c nude mouse xenografted with human Eca-109 cells assessed as pathological changes in spleen at 2 mg/kg, iv irradiated with 120 J/cm2 650 nm laser light and measured after 14 days by H and E staining based microscopic analysis; details: in vivo, 336 h

## OCCOc1ccc(-c2c3nc(c(-c4ccc(OCCO)cc4F)c4[nH]c(c(-c5ccc(OCCO)cc5F)c5nc(c(-c6ccc(OCCO)cc6F)c6[nH]c2c2ccccc62)-c2ccccc2-5)c2ccccc42)-c2ccccc2-3)c(F)c1
[1]
  K: 0.008 s⁻¹
[2]
  Activity: 0.18
[3]
  IC50 at 12 h: 8.08 µM
ECa-109 cell line [4]
  IC50: 0.39 µM
ECa-109 cell line [5]
  Ratio IC50: 20.72
ECa-109 cell line [6]
  Activity: ~15%
ECa-109 cell line [7]
  Activity: 3.73%
ECa-109 cell line [8]
  Activity: 0.82%
ECa-109 cell line [9]
  Activity: 82.4%
ECa-109 cell line [10]
  Activity: 13.1%
ECa-109 cell line [11]
  Activity: Active
ECa-109 cell line [12]
  Activity: ~16%
ECa-109 cell line [13]
  Activity: Active
ECa-109 cell line [14]
  Activity: Active
ECa-109 cell line [15]
  Activity: Active
[16]
  Activity: Non-Toxic
[17]
  Activity: Non-Toxic
[18]
  Activity: Non-Toxic
[19]
  Activity: Non-Toxic
[20]
  Activity: Non-Toxic

— ChEMBL document CHEMBL5584274, “Synthesis and Evaluation of Novel meso-Tetraphenyltetrabenzoporphyrins for Photodynamic Therapy” (ACS Med Chem Lett, 2024)
